Data as given in paper PMC6044994 (ACS Omega, 2018).
Converted amounts (≈) assume the structure as drawn. Where two headings read alike, the source gives them in different places.

What was measured:
[1] = system: S. pneumoniae; experiment: CFU count of bacterial cells post treatment; type: cell-based, Streptococcus pneumoniae; settings: treated bacterial cells
[2] = system: human red blood cells (hRBCs); experiment: Hemolytic assay; type: cell-based
Outline: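 Erythrocytes from healthy donors (EDTA) pelleted at 2000 rpm for 10 min at 20 °C and washed three times in PBS. Made to a 10% suspension, diluted 1:10, then mixed 1:1 with test compound in PBS (gradient 1000–7.8 μg/mL). Incubated 1 h at 37 °C and centrifuged; supernatant A450 used to calculate % hemolysis.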

[3] = system: G. mellonella larvae; experiment: In vivo toxicity, larval viability; parameters: species or system Galleria mellonella; settings: up to 2.5 mg/mL
[4] = system: E. coli; experiment: Growth kinetic studies; type: cell-based, Escherichia coli; settings: for time at which growth was observed (lag phase): sub-MIC concentration
Outline: (§1)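 Fresh cultures grown 12 h at 37 °C, then about 2 × 10^6 cells/mL inoculated into 50 mL nutrient broth. […] Shaken at 37 °C, 160 rpm. Samples taken every 2 h from 0 to 22 h, with OD600 plotted against time.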

[5] = system: E. coli biofilm; experiment: Anti-biofilm activity by crystal violet assay; type: cell-based; settings: Escherichia coli, read-out: inhibition of biofilm formation (crystal violet)
[6] = system: G. mellonella larvae; experiment: In vivo toxicity, hemocyte density of larvae; parameters: species or system Galleria mellonella; settings: 2.5 mg/mL, 24 h
Outline: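 Three larvae injected with 20 μL of test compound at 1.25 or 2.5 mg/mL and kept 24 h at 30 °C in the dark. Hemolymph collected from the anterior end and diluted 1 in 10 in cold PBS with 0.37% 2-mercaptoethanol. Hemocytes counted on a hemocytometer and density back-calculated.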

[7] = system: S. pneumoniae biofilm; experiment: Anti-biofilm activity by XTT reduction assay; type: cell-based; settings: Streptococcus pneumoniae, read-out: inhibition of biofilm formation (XTT)
Outline: (§2)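 Biofilm grown in tryptic soy broth from 5 × 10^5 CFU/mL inocula with 2-fold serial dilutions of test compound (7.812–1000 μg/mL), 37 °C for 24 h, static. Nonadherent cells removed by PBS wash.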

[8] = system: HEK293 cells; experiment: Cytotoxicity by MTT assay; type: cell-based, human; settings: HEK293, up to 100 μg/mL concentration
[9] = Cytotoxicity by MTT assay; type: cell-based, human; settings: human, HEK293 cells
[10] = system: S. pneumoniae cells; experiment: TEM analysis of cell morphology; type: cell-based, Streptococcus pneumoniae; settings: MIC concn, 1 h
Outline: (§3)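 Cells standardized to A600 ≈ 0.1 and exposed 1 h to test compound: E. coli at 62.5 or 125 μg/mL, S. pneumoniae at 125 μg/mL. Washed in PBS, fixed overnight in 2.5% glutaraldehyde (phosphate/MgCl2 buffer, pH 6.5). Postfixed 2 h in 2% OsO4, stained en bloc with 1% uranyl acetate, ethanol-dehydrated, Epon-embedded (60 °C, 48 h). Ultrathin sections imaged by TEM.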

[11] = system: multidrug-resistant E. coli strains MRA11, MRC17, MRAE33; experiment: Synergistic study with CIP, checkerboard method; type: cell-based, Escherichia coli; settings: for MIC: Escherichia coli
[12] = system: S. pneumoniae; experiment: Growth kinetic studies; type: cell-based, Streptococcus pneumoniae; settings: for time at which growth was observed: S. pneumoniae
Outline: as §1

[13] = system: multidrug-resistant E. coli strains; type: cell-based, Escherichia coli; settings: for inhibition at 1024 µg/mL: Escherichia coli
[14] = system: S. pneumoniae biofilm; experiment: Anti-biofilm activity by crystal violet assay; type: cell-based; settings: Streptococcus pneumoniae, read-out: inhibition of biofilm formation (crystal violet)
[15] = system: S. pneumoniae (MTCC 655); experiment: In vitro antibacterial activity, broth dilution; type: cell-based; settings: Streptococcus pneumoniae, MTCC655
[16] = system: E. coli cells; experiment: TEM analysis of cell morphology; type: cell-based, Escherichia coli; settings: MIC concn, 1 h
Outline: as §3

[17] = system: E. coli biofilm; experiment: Anti-biofilm activity by XTT reduction assay; type: cell-based; settings: Escherichia coli, read-out: inhibition of biofilm formation (XTT)
Outline: as §2

[18] = system: E. coli (ATCC 25922); experiment: In vitro antibacterial activity, broth dilution; type: cell-based; settings: Escherichia coli, ATCC25922
[19] = system: E. coli; experiment: CFU count of bacterial cells post treatment; type: cell-based, Escherichia coli; settings: treated bacterial cells
[20] = E. coli MRA11, in combination with CIP
[21] = E. coli MRA11, test compound in combination with CIP
[22] = E. coli MRAE33, in combination with CIP
[23] = E. coli MRAE33, test compound in combination with CIP
[24] = E. coli MRC17, in combination with CIP
[25] = E. coli MRC17, test compound in combination with CIP
[26] = read-out: MIC alone, E. coli MRA11
[27] = read-out: MIC alone, E. coli MRAE33
[28] = read-out: MIC alone, E. coli MRC17
[29] = read-out: % inhibition of growth, E. coli MRA11, at 1024 μg/mL (MIC)
[30] = read-out: % inhibition of growth, E. coli MRAE33, at 1024 μg/mL (MIC)
[31] = read-out: % inhibition of growth, E. coli MRC17, at 1024 μg/mL (MIC)

Q: Which results are given for `Cc1ccc(C(C)C)cc1OCc1cn(-c2ccc(C(=O)O)cc2)nn1` [Compound 5e, 4-(4-((5-Isopropyl-2-methylphenoxy)methyl)-1H-1,2,3-triazol-1-yl)benzoic Acid]?
A: CFUs S. pneumoniae [1]: 7.8 × 10^3; cell lysis ([2]; 200 μg/mL): 9%; cell lysis ([2]; 600 μg/mL): 22%; viability of the larvae [3]: not affected; time at which growth was observed (lag phase) ([4]; E. coli): approximately 6 h; growth of E. coli ([4]; MIC and 2MIC concentrations, up to 22 h of incubation): no significant growth; inhibition at 125 µg/mL [5]: 94.3%; hemocyte density of the larvae [6]: not significantly affected; inhibition at 250 µg/mL [7]: 92.3%; cytotoxicity [8]: did not show significant cytotoxicity; viability at 48 h, 50 μg/mL [9]: > 75%; viability at 48 h, 200 μg/mL [9]: > 50%; effect on cell morphology (TEM) [10]: significantly damaged the cell wall; FICI [11, 20]: 0.03; mode of interaction [11, 20]: synergistic (Synergy and antagonism were defined by FICI ≤ 0.5 and >4, respectively); MIC in combination [11, 21]: 16 µg/mL; FICI [11, 22]: 1.02; mode of interaction [11, 22]: indifferent (indifferent was defined by 1 < FICI ≤ 4); MIC in combination [11, 23]: 16 µg/mL; FICI [11, 24]: 0.03; mode of interaction [11, 24]: synergistic (Synergy and antagonism were defined by FICI ≤ 0.5 and >4, respectively); MIC in combination [11, 25]: 16 µg/mL; MIC [11, 26]: 1020 µg/mL; MIC [11, 27]: 1020 µg/mL; MIC [11, 28]: 1020 µg/mL; growth of S. pneumoniae ([12]; sub-MIC concentration (62.5 μg/mL)): effectively inhibited the growth; inhibition at 1024 µg/mL [13, 29]: > 95%; inhibition at 1024 µg/mL [13, 30]: 86%; inhibition at 1024 µg/mL [13, 31]: 79%; inhibition at 250 µg/mL [14]: 93.4%; MIC [15]: 125 µg/mL (≈ 356 µM); effect on cell morphology (TEM) [16]: significantly damaged the cell wall; inhibition at 125 µg/mL [17]: 95.2%; MIC [18]: 62.5 µg/mL (≈ 178 µM); CFUs E. coli [19]: 2.5 × 10^4

Q: What does the source list for `O=C(O)c1ccc(-n2cc(COC3=CC(=O)c4ccccc4C3=O)nn2)cc1` [Compound 5u, 4-(4-((1,4-Dioxo-1,4-dihydronaphthalen-2-yloxy)methyl)-1H-1,2,3-triazol-1-yl)benzoic Acid]?
A: CFUs S. pneumoniae [1]: 6.0 × 10^3; cell lysis ([2]; 200 μg/mL): 9%; cell lysis ([2]; 600 μg/mL): 12%; viability of the larvae [3]: not affected; time at which growth was observed ([4]; E. coli, MIC concentration): 9 h; time at which growth was observed (lag phase) ([4]; E. coli): 6 h; inhibition at 250 µg/mL [5]: 77.3%; hemocyte density of the larvae [6]: not significantly affected; inhibition at 250 µg/mL [7]: 100%; cytotoxicity [8]: did not show significant cytotoxicity; viability at 48 h, 50 μg/mL [9]: > 75%; viability at 48 h, 200 μg/mL [9]: > 50%; effect on cell morphology (TEM) [10]: significantly damaged the cell wall; FICI [11, 20]: 0.62; mode of interaction [11, 20]: partially synergistic (Partially synergistic was denoted by 0.5 > FICI < 1); MIC in combination [11, 21]: 512 µg/mL; FICI [11, 22]: 1.02; mode of interaction [11, 22]: indifferent (indifferent was defined by 1 < FICI ≤ 4); MIC in combination [11, 23]: 16 µg/mL; FICI [11, 24]: 1.50; mode of interaction [11, 24]: indifferent (indifferent was defined by 1 < FICI ≤ 4); MIC in combination [11, 25]: 1024 µg/mL; MIC [11, 26]: 1020 µg/mL; MIC [11, 27]: 1020 µg/mL; MIC [11, 28]: 1020 µg/mL; time at which growth was observed ([12]; MIC concentration): 9 h; time at which growth was observed ([12]; sub-MIC concentration): 8 h; inhibition at 1024 µg/mL [13, 29]: > 90%; inhibition at 1024 µg/mL [13, 30]: ~100%; inhibition at 1024 µg/mL [13, 31]: ~100%; inhibition at 250 µg/mL [14]: 98.3%; MIC [15]: 125 µg/mL (≈ 333 µM); effect on cell morphology (TEM) [16]: significantly damaged the cell wall; inhibition at 250 µg/mL [17]: 92.3%; MIC [18]: 125 µg/mL (≈ 333 µM); CFUs E. coli [19]: 2.7 × 10^4

Q: Which results are given for `O=C(O)c1cn(C2CC2)c2cc(N3CCNCC3)c(F)cc2c1=O` [CIP, Ciprofloxacin, reference compound]?
A: CFUs S. pneumoniae [1]: 5.0 × 10^3; cell lysis ([2]; 200 μg/mL): 0.8%; MIC in combination ([11]; E. coli MRA11, CIP in combination with 5e): 2 µg/mL; MIC in combination ([11]; E. coli MRA11, CIP in combination with 5u): 16 µg/mL; MIC in combination ([11]; E. coli MRAE33, CIP in combination with 5e): 2 µg/mL; MIC in combination ([11]; E. coli MRAE33, CIP in combination with 5u): 2 µg/mL; MIC in combination ([11]; E. coli MRC17, CIP in combination with 5e): 2 µg/mL; MIC in combination ([11]; E. coli MRC17, CIP in combination with 5u): 64 µg/mL; MIC [11, 26]: 128 µg/mL; MIC [11, 27]: 2 µg/mL; MIC [11, 28]: 128 µg/mL; % inhibition of growth ([13]; multidrug-resistant E. coli strains, at a concentration lower than those of the compounds): ~100%; CFUs E. coli [19]: 2.0 × 10^4
